Yeast growth inh: yeast BB579 growth reduction in restrictive medium; S. cerevisiae BB579 growth, OD615, 48 h; 140,000 tested, 0.51% active; inhibition, % at 10 µM; AID 804;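 active means inhibition above a set limit, 3 SD over the mean compound inhibition, cut at about 44% in these data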
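Assay system – yeast BB579 (DeaD) · Dosing – single compound dose of 10 µM, 0.25% DMSO final · Detection – OD615 turbidity measurement · Buffer or medium – CSMM-D restrictive synthetic medium containing dextrose (glucose) · Benchmarks – positive control amphotericin B 10 µg/mL · Incubation – 48 h exposure, 30 °C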
Yeast life ext: extends the lifespan of yeast; S. cerevisiae growth with nicotinamide, OD615; deaD strain in restrictive glucose medium; inhibition of the nicotinamide effect, % at 10 µM; 130,000 tested, 0.68% active; AID 775;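 active means inhibition above a set limit, placed 3 SD over the median of all compounds, cut at about 26% in these data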
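Assay system: engineered S. cerevisiae DeaD replicative-lifespan strain, galactose-grown log-phase cells; Buffer or medium: CSMM-D glucose medium, restrictive; Probe or stimulus: nicotinamide 1.5 mM; Compound: single dose 10 µM compound, 0.25% DMSO; Schedule: 4 h preincubation then 48 h treatment at 30 °C; Technique: OD615 measurement.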
MDM2 E3 inh: inhibitors of human Mdm2 E3 ubiquitin ligase; Q00987; cell-based MDM2 ubiquitination luciferase reporter, 2 h; 0 = plate control, 100 = twice control, blank-subtracted; 210,000 tested, 0.11% active; AID 1230; signal enhancement, % at 5 µM;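 active means signal enhancement of 30% or more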;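 further: luminescence tracks abundance of the self-degrading MDM2-luciferase fusion protein; higher signal means inhibition of MDM2 E3 ligase activity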
Target sequence (Q00987 whole entry, looked up, the tested form may be a part): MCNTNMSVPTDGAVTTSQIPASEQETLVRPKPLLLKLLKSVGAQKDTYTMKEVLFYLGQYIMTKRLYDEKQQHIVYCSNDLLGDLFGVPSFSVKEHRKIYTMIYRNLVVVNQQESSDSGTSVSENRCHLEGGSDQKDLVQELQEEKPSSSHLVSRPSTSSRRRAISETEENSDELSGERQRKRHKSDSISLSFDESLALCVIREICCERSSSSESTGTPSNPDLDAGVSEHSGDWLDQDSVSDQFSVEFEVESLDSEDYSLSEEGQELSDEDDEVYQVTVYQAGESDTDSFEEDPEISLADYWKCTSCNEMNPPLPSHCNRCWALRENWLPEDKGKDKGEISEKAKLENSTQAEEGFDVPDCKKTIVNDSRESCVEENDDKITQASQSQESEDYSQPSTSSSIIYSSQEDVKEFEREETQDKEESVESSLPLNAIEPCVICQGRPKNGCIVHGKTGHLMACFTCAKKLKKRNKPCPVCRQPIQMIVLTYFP
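Test system: mammalian cells stably expressing self-ubiquitinating, self-degrading MDM2 E3–luciferase fusion; Amount: 2000 cells in each well; Medium: DMEM; Schedule: 4 h settle plus 2 h compound, 37 °C; Technique: SteadyLite luciferase luminescence after 15 min room-temperature reagent incubation; Benchmarks: plate control and blank wells.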
Insulin prom inh: TRM-6 insulin promoter activity inhibition | TRM-6 cells, insulin promoter-eGFP reporter, imaging; reporter expression induced with tamoxifen | inhibition, % at 2 µM | AID 1273 | 130,000 tested, 0.9% active;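 active means inhibition above the mean plus 3 SD, with well images judged a real hit on visual review, cut at about 60% in these data, passing the limit was not always enough; inconclusive means inhibition over the cutoff but images rejected on review; inactive means inhibition not above the cutoff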
Measles CPE: protection of cells from measles virus; Measles virus-infected cells, CPE protection, absorbance; protection (pct of control), % at 4 µM; 140,000 tested, 1.5% active; in the data active means protection mostly above about 24%, no sharp cut-off; inactive means mostly below about 26%
RAM inhibit: inhibitors of the yeast RAM network. 190,000 tested, 1.8% active. inhibition, % at 50 µM. AID 868. S. cerevisiae dse1pr::URA3 reporter, 5-FOA growth OD615, 2 d; analog-sensitive cbk1-as2 kinase mutant strain;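 active means inhibition above a set limit, 3 SD over mean compound inhibition, cut at about 8.4% in these data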;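 further: inhibition rescues growth on 5-FOA so higher OD means more RAM inhibition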
Hits are given with their value; 0 = inactive; ? = inconclusive; - = not tested or not shown. Hits are enriched below; roughly 4% of the tested compounds scored in any of these assays.

SMILES	Yeast growth inh	Yeast life ext	MDM2 E3 inh	Insulin prom inh	Measles CPE	RAM inhibit
Cc1cccc(C)c1N1CCN(S(=O)(=O)c2ccc(F)cc2)CC1	0	0	0	0	0	9.2
CCOc1ccc(NC(=S)Nc2ccc(OCc3ccccc3)cc2)cc1	0	0	0	0	44	0
Cc1ccc(/C=C/C(=O)c2cc(Br)ccc2OC(=O)c2ccco2)cc1	0	0	0	0	0	11
CCO/C=C1\C(=O)N(c2ccccc2)C(=O)c2ccccc21	0	0	0	0	0	0
Cc1c(C(=O)Nc2ccc(-c3nnc4n3CCCCC4)cc2)oc2ccc(Br)cc12	0	0	0	0	0	0
Cc1ccc(NC(=O)CN(C)S(=O)(=O)c2cccc3cccnc23)c(C)c1	-	-	0	-	-	-
COc1ccc(S(=O)(=O)c2ccc(OCC3CO3)cc2)cc1 (stereo not given)	-	-	0	-	-	0
Cc1cccc(NC(=O)c2ccccc2NC(=O)CCC(=O)O)c1	0	0	0	78.6	0	0
CCC(=O)N1CCN(CCN=CC2=C(O)CC(c3cccs3)CC2=O)CC1 (stereo not given)	0	52.9	0	0	0	0
Cc1ccnc(N2CCN(c3c4c(c(C#N)c5nc6ccccc6n35)CCC4)CC2)c1	-	-	-	86	-	-
Cc1c(NC(=O)C2CCN(S(=O)(=O)c3ccc(Cl)cc3)CC2)c(=O)n(-c2ccccc2)n1C	0	0	0	0	62	0
COCCCn1nnnc1SCC(=O)N1c2ccccc2CC1C (stereo not given)	-	-	0	-	-	0
Nc1nc(CSc2ccccc2)nc(N2CCCCC2)n1	-	-	0	-	-	0
CN(c1cccc(NC(=O)CN(c2ccc(Cl)c(Cl)c2)S(=O)(=O)c2ccccc2)c1)S(C)(=O)=O	0	29	0	0	0	9.7
CCCn1c(CNc2ccccc2O)nc2ccccc21	45.5	0	0	0	0	0
C#CCn1c(=NC(=O)c2cc(Cl)sc2Cl)sc2cc(S(N)(=O)=O)ccc21	0	0	0	0	0	0
C=CCN1C(=O)C(Cc2ccc(OCC)cc2)S/C1=N\N=C\c1cccs1 (stereo not given)	0	29.6	-	0	0	9.3
Cc1cccc(N2C(=O)CC(Sc3nc(-c4ccccc4)c4cc(Cl)ccc4n3)C2=O)c1 (stereo not given)	0	0	0	0	0	0
C(=N\c1ncnc2sccc12)/NOCc1ccccc1	70.1	0	0	0	0	0
COc1ccc(-n2cc3c(-c4cccc(Br)c4)nnc(C)c3n2)cc1	0	0	0	0	0	10.6
Nc1cc(=O)[nH]c(SCC(=O)Nc2cccc(Cl)c2Cl)n1	-	-	0	0	-	0
COc1cc(-c2nnc(SCc3ccccc3Cl)o2)cc(OC)c1OC	0	0	0	-	0	11
COc1ccc(C2c3c(-c4ccccc4O)n[nH]c3C(=O)N2CCc2ccc(OC)c(OC)c2)cc1 (stereo not given)	0	0	0	-	0	11
c1ccc(-c2ccccc2-c2nc(-c3ccncc3)no2)cc1	0	0	0	79	0	0
COc1cc(C)c(NC(=S)Nc2cccc(Cl)c2C)cc1OC	0	0	0	-	0	0
SMILES	Yeast growth inh	Yeast life ext	MDM2 E3 inh	Insulin prom inh	Measles CPE	RAM inhibit
S=C(c1ccc(Cl)cc1)N1CCN(Cc2ccccc2)CC1	-	-	0	-	-	0
CCCNC(=O)OCCC12CC3CC(CC(C3)C1)C2	0	0	0	69.2	0	0
N/C(=N\OC(=O)c1cnn(-c2ccccc2)c1C(F)(F)F)c1ccc(C(F)(F)F)cc1	-	-	0	-	-	-
CSc1ccc(/C=C/C(=O)c2ccc(NC(=O)C(C)C)cc2)cc1	0	0	0	-	0	10
CCn1c(NC(=O)c2ccco2)c(-c2ccccc2Cl)c(=O)c2ccccc21	0	0	0	90.0	0	0
O=C(c1ccccc1)N1CCC(c2nc(-c3ccc(S(=O)(=O)N4CCOCC4)cc3)no2)CC1	0	0	0	0	0	0
O=c1cc(CSc2nnnn2-c2ccccc2)nc2scc(-c3ccccc3)n12	0	0	0	0	0	0
c1ccc(OCc2nc3c4c(ncn3n2)-c2ccccc2CC42CCCC2)cc1	0	0	-	0	0	8.4
Cc1cc(-c2ccccc2)nc(Oc2cccc(C(F)(F)F)c2)c1S(C)(=O)=O	0	0	0	0	0	0
COc1ccccc1-c1cc(C(F)(F)F)nc(S(C)(=O)=O)n1	0	0	0	0	0	0
C[C@@H](C(=O)NCc1ccccc1)[C@@H]1C[C@@]1(C)[C@@H](NC(=O)OCc1ccccc1)c1ccccc1	0	0	-	0	0	0
COCCCNC(=O)c1c(N)n(/N=C/c2cccnc2)c2nc3ccccc3nc12	0	0	0	0	0	11
COc1cc(/C=C/C(=O)OCC(=O)N2CC3(C)CC2CC(C)(C)C3)ccc1O (stereo not given)	0	0	0	0	0	0
C=CCn1c(=NC(=O)c2ccccc2[N+](=O)[O-])sc2cc(S(C)(=O)=O)ccc21	0	0	0	-	0	0
Cc1cc(NC(=O)c2ccc3nc(C)sc3c2)no1	0	0	0	-	60	0
CCOC(=O)CSC(=S)NC(=O)c1ccc(OC)cc1	0	39.8	0	0	0	0
CCCCn1c(/N=C/c2ccccc2NS(=O)(=O)c2ccc(C)cc2)nc2ccccc21	0	68	0	-	0	0
COC(=O)CCC(=O)COc1ccccc1C#N	0	0	0	0	41	0
Cc1cc(C)nc(N2CCC(C(=O)NCC3CCCCC3)CC2)n1	0	0	0	-	32.9	0
COCCNC(=S)Nc1cc(OC)c(OC)cc1C#N	-	-	0	-	-	0
O=C(CCn1c(=S)oc2ccccc21)Nc1cccc(O)c1	-	-	0	-	-	0
COc1ccc(Cc2nnc(NC(=O)c3ccco3)s2)cc1OC	0	0	0	-	0	0
C=CCSc1nc2sc3c(c2c(=O)n1CC=C)CCc1ccccc1-3	0	0	0	-	0	0
CC1(C)CC(=O)C2=C(C1)Nc1nc(SCCN3CCOCC3)[nH]c(=O)c1C2c1cccs1 (stereo not given)	0	0	31	0	0	0
CNC(=O)COC(=O)c1cc(=O)[nH]c2ccccc12	0	53.9	0	0	0	0
SMILES	Yeast growth inh	Yeast life ext	MDM2 E3 inh	Insulin prom inh	Measles CPE	RAM inhibit
C#CC(CO)N(CCN(Cc1ccccc1)C(C#C)CO)Cc1ccccc1 (stereo not given)	0	0	0	0	0	0
Cc1c(C(=O)O)sc2nc(C)n(C)c(=O)c12	0	0	0	-	0	0
C[n+]1ccc(C(=O)N/N=C/c2ccco2)cc1	0	0	0	-	60.3	0
CC1CCc2nc3sc4c(c3c(N)c2C1)CCCC4 (stereo not given)	0	0	0	0	0	0
COc1ccc(C(=O)Cn2c(NCCO)nc3ccccc32)cc1OC	0	-	0	87	0	0
COc1ccc(C2C3=C(CCCC3=O)Nc3nc(SCc4ccc(C(=O)O)cc4)nn32)cc1OC (stereo not given)	0	0	0	-	31	8.8
O=C(NCCCN1CCN(c2ccccc2F)CC1)Nc1ccccc1[N+](=O)[O-]	-	-	0	78	-	0
COc1ccc(N/N=C(/C#N)S(=O)(=O)c2nsc(C)c2C#N)cc1	0	0	0	0	0	0
COc1ccc(OCc2nnc(SCC(=O)c3ccccc3)o2)cc1	-	-	0	-	-	0

Assay outcomes: PubChem, several laboratories
